In publication PMC5554913 (ACS Medicinal Chemistry Letters, 2017):

Columns and labels:
[1] = system: human lymphoblasts (CRL-8155); assay: Mammalian cell growth inhibition; assay type: cell-based; conditions: CRL-8155 cell line
Hep G2 cell line = assay: Cytotoxicity on Hep G2 cell line; assay type: cell-based
[2] = system: T. brucei brucei strain BF427; assay: T. brucei growth inhibition; assay type: cell-based; conditions: for improvement in potency compared to compound 1: T. brucei EC50 vs compound 1
CYP3A4 = CYP3A4 (Homo sapiens, UniProt P08684); assay: CYP3A4 inhibition; assay type: in vitro ADME
Chain of CYP3A4 (P08684 whole entry, species assumed): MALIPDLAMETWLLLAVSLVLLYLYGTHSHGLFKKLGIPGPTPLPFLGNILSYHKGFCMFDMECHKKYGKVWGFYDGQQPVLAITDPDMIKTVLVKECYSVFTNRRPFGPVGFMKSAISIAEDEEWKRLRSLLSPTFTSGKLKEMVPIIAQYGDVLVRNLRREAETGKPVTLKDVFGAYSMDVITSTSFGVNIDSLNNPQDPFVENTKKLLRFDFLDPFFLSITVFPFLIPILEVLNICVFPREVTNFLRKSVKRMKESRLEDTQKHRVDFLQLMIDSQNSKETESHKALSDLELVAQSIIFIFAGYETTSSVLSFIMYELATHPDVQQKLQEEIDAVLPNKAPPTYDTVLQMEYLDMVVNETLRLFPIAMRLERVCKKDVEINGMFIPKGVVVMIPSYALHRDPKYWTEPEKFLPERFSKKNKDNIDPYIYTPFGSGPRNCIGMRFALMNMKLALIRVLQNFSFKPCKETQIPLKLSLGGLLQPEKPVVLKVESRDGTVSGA

[3] = system: T. brucei rhodesiense STIB900; assay: Mouse efficacy model of acute T. brucei infection; assay type: in vivo; conditions: five mice, T. brucei rhodesiense STIB900, 50 mg/kg oral gavage b.i.d. days 2-5
Outline: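 Mice were infected with T. brucei rhodesiense STIB900 on day 0 and placed in groups of five. Test compound was given at 50 mg/kg by oral gavage twice daily on days 2–5, with a vehicle-treated group. Cure meant no detectable parasitemia […] through 60 days postinfection.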

[4] = Metabolic stability in pooled mouse liver microsomes; assay type: in vitro ADME; conditions: microsome T1/2, mouse microsomes
Outline: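 Half-life of test compound measured in mouse liver microsomes. Testosterone and dextromethorphan HBr were run alongside as controls and had to fall within acceptable ranges.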

COc1ccc(N2C(=O)CN(Cc3ccccc3)C2=S)cc1Cl [Compound 1]
cytotoxicity on CRL-8155 [1]: no detected cytotoxicity
cytotoxicity on Hep G2 (Hep G2 cell line): no detected cytotoxicity

COc1ccc(N2C(=O)CN(Cc3ccccc3)C2=S)cc1N(C)C [Compound 37]
drop in activity compared to 36 ([2]; T. brucei EC50 vs compound 36): 30 fold

COc1ccc(N2C(=O)CN(Cc3cccc(F)c3)C2=S)cc1Cl [Compound 40]
decrease in potency compared to 39 ([2]; T. brucei EC50 vs compound 39): 18 fold

CN(C)c1ccc(N2C(=O)CN(Cc3ccc(F)cc3)C2=S)cc1Cl [Compound 68, 1-(4-fluorobenzyl)-3-(4-dimethylamino-3-chlorophenyl)-2-thiohydantoin]
IC50 (CYP3A4): 12.8 µM
cures (absence of detectable parasitemia for 60 days postinfection) [3]: 5/5
improvement in potency compared to compound 1 [2]: > 100 fold

COc1cc(N2C(=O)CN(Cc3ccc(F)cc3Cl)C2=S)ccc1N(C)C [Compound 76, 1-(2-chloro-4-fluorobenzyl)-3-(4-dimethylamino-3-methoxyphenyl)-2-thiohydantoin]
cures (absence of detectable parasitemia for 60 days postinfection) [3]: 5/5
improvement in potency compared to compound 1 [2]: > 100 fold

C[C@]12CC[C@H]3[C@@H](CCC4=CC(=O)CC[C@@]43C)[C@@H]1CC[C@@H]2O [Testosterone]
half-life at 1.5 µM [4]: 3.97 min

COc1ccc2c(c1)[C@]13CCCC[C@@H]1[C@H](C2)N(C)CC3 [dextromethorphan HBr]
half-life at 1.5 µM [4]: 9.51 min
